Reference: ChEMBL document CHEMBL1123921, “Quinolonecarboxylic acids. 2. Synthesis and antibacterial evaluation of 7-oxo-2,3-dihydro-7H-pyrido[1,2,3-de][1,4]benzothiazine-6-carboxylic acids” (J Med Chem, 1987)
Converted amounts (≈) assume the structure as drawn.

Experiments:
Type in all cases: functional
Enterobacter cloacae = test: In vitro antibacterial activity against clinical isolates of Enterobacter cloacae 041 (gram negative) by agar dilution assay.
In short: (§1)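 Agar dilution on Isosensitest agar; compound incorporated by twofold serial dilution. Overnight broth cultures delivered by multipoint inoculator at 10⁵ CFU per point. Plates read after 18 h at 37 °C. MIC taken as the lowest concentration giving complete growth inhibition.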

Escherichia coli = test: In vitro antibacterial activity against clinical isolates of Escherichia coli 15 (gram negative) by agar dilution assay.; in short: as §1
Staphylococcus aureus = test: In vitro antibacterial activity against clinical isolates of Staphylococcus aureus 18773 (gram-positive) by agar dilution assay.; in short: as §1
Morganella morganii = test: In vitro antibacterial activity against clinical isolates of Proteus morganii 27 (gram negative) by agar dilution assay.; in short: as §1
Pseudomonas aeruginosa = test: In vitro antibacterial activity against clinical isolates of Pseudomonas aeruginosa 2437 (gram negative) by agar dilution assay.; in short: as §1
Klebsiella pneumoniae = test: In vitro antibacterial activity against clinical isolates of Klebsiella pneumoniae-4 (gram negative) by agar dilution assay.; in short: as §1

| SMILES | MIC (Enterobacter cloacae) | MIC (Escherichia coli) | MIC (Staphylococcus aureus) | MIC (Morganella morganii) | MIC (Pseudomonas aeruginosa) | MIC (Klebsiella pneumoniae) |
| --- | --- | --- | --- | --- | --- | --- |
| O=C(O)c1cn2c3c(c(Cl)c(F)cc3c1=O)S(=O)(=O)CC2 |  | > 50 µg/mL |  |  |  |  |
| O=C(O)c1cn2c3c(cc(F)c(N4CCCC4)c3c1=O)SCC2 |  | > 100 µg/mL | > 100 µg/mL |  |  | > 100 µg/mL |
| CN1CCN(c2cc3c4c(c2)c(=O)c(C(=O)O)cn4CCS3)CC1 |  | 100 µg/mL (≈ 289 µM) | 100 µg/mL (≈ 289 µM) | 100 µg/mL (≈ 289 µM) | > 100 µg/mL |  |
| O=C(O)c1cn2c3c(cc(N4CCN(CCO)CC4)cc3c1=O)SCC2 |  | 100 µg/mL (≈ 266 µM) | 100 µg/mL (≈ 266 µM) | > 50 µg/mL | > 100 µg/mL |  |
| O=C(O)c1cn2c3c(ccc(C(F)(F)F)c3c1=O)SCC2 | > 50 µg/mL | > 50 µg/mL | > 50 µg/mL | > 50 µg/mL | 100 µg/mL (≈ 317 µM) | > 50 µg/mL |
| O=C(O)c1cn2c3c(cccc3c1=O)S(=O)(=O)CC2 | > 100 µg/mL | 100 µg/mL (≈ 358 µM) | > 100 µg/mL | > 100 µg/mL | 100 µg/mL (≈ 358 µM) | > 100 µg/mL |
| O=C(O)c1cn2c3c(cc(N4CCNCC4)cc3c1=O)SCC2 | 50 µg/mL (≈ 151 µM) | > 50 µg/mL | > 50 µg/mL | 50 µg/mL (≈ 151 µM) | 50 µg/mL (≈ 151 µM) | 50 µg/mL (≈ 151 µM) |
| O=C(O)c1cn2c3c(cc(N4CCN(C(=O)C(F)(F)F)CC4)cc3c1=O)SCC2 |  | > 50 µg/mL | 50 µg/mL (≈ 117 µM) | > 50 µg/mL | 100 µg/mL (≈ 234 µM) |  |
| O=C(O)c1cn2c3c(c(Cl)c(N4CCCC4)cc3c1=O)SCC2 | > 50 µg/mL | > 50 µg/mL | > 50 µg/mL | > 50 µg/mL | > 50 µg/mL | > 50 µg/mL |
| O=C(O)c1cn2c3c(cc(N4CCOCC4)cc3c1=O)SCC2 | > 50 µg/mL | > 50 µg/mL | > 50 µg/mL | > 50 µg/mL | 6.25 µg/mL (≈ 18.8 µM) | > 50 µg/mL |
| O=C(O)c1cn2c3c(cc(F)c(Cl)c3c1=O)SCC2 | > 50 µg/mL | > 50 µg/mL | > 50 µg/mL | > 50 µg/mL | > 50 µg/mL | > 50 µg/mL |
| O=C(O)c1cn2c3c(cc(N4CCN(Cc5ccccc5)CC4)cc3c1=O)SCC2 |  | 50 µg/mL (≈ 119 µM) | 50 µg/mL (≈ 119 µM) | > 50 µg/mL | > 50 µg/mL |  |
| O=C(O)c1cn2c3c(cc(N4CCCC4)cc3c1=O)SCC2 |  | 50 µg/mL (≈ 158 µM) | 50 µg/mL (≈ 158 µM) |  | 100 µg/mL (≈ 316 µM) |  |

Compounds with a lower MIC (Escherichia coli), results first:

| MIC (Enterobacter cloacae) | MIC (Escherichia coli) | MIC (Staphylococcus aureus) | MIC (Morganella morganii) | MIC (Pseudomonas aeruginosa) | MIC (Klebsiella pneumoniae) | SMILES |
| --- | --- | --- | --- | --- | --- | --- |
| 50 µg/mL (≈ 143 µM) | 12.5 µg/mL (≈ 35.7 µM) | 12.5 µg/mL (≈ 35.7 µM) | > 50 µg/mL | > 50 µg/mL | 25 µg/mL (≈ 71.4 µM) | O=C(O)c1cn2c3c(c(N4CCCC4)c(F)cc3c1=O)[S+]([O-])CC2 (stereo not given) |
| 6.25 µg/mL (≈ 14.8 µM) | 6.25 µg/mL (≈ 14.8 µM) | 0.39 µg/mL (≈ 0.925 µM) | > 50 µg/mL | > 50 µg/mL | 6.25 µg/mL (≈ 14.8 µM) | CCOC(=O)N1CCN(c2c(F)cc3c(=O)c(C(=O)O)cn4c3c2SCC4)CC1 |
| 3.12 µg/mL (≈ 8.27 µM) | 6.25 µg/mL (≈ 16.6 µM) | 3.12 µg/mL (≈ 8.27 µM) | 25 µg/mL (≈ 66.2 µM) | 100 µg/mL (≈ 265 µM) | 6.25 µg/mL (≈ 16.6 µM) | CC1CN(c2c(F)cc3c(=O)c(C(=O)O)cn4c3c2SCC4)CC(C)N1 (stereo not given) |
| 25 µg/mL (≈ 101 µM) | 6.25 µg/mL (≈ 25.3 µM) | 25 µg/mL (≈ 101 µM) | 12.5 µg/mL (≈ 50.6 µM) | 50 µg/mL (≈ 202 µM) | 25 µg/mL (≈ 101 µM) | O=C(O)c1cn2c3c(cccc3c1=O)SCC2 |
| 25 µg/mL (≈ 68.2 µM) | 3.12 µg/mL (≈ 8.52 µM) | 3.12 µg/mL (≈ 8.52 µM) | > 50 µg/mL | > 50 µg/mL | 25 µg/mL (≈ 68.2 µM) | O=C(O)c1cn2c3c(c(N4CCCC4)c(F)cc3c1=O)S(=O)(=O)CC2 |
| 6.25 µg/mL (≈ 23.6 µM) | 0.78 µg/mL (≈ 2.94 µM) | 6.25 µg/mL (≈ 23.6 µM) | 3.12 µg/mL (≈ 11.8 µM) | 50 µg/mL (≈ 188 µM) | 3.12 µg/mL (≈ 11.8 µM) | O=C(O)c1cn2c3c(cc(F)cc3c1=O)SCC2 |
